Experimental data gathered from unrelated publications.
Compare with care: the assays were run in different laboratories.
Cell line: MDA-MB-231
Effect on: cell growth or viability

`CNC(=O)c1cc(Oc2ccc(NC(=O)Nc3ccc(Cl)c(C(F)(F)F)c3)cc2)ccn1` has a viability of 24.3% (MTT; 25 µM, 24 h).
The inhibition of `C[C@H](N)C(=O)Nc1ccccc1/N=c1\cc(-c2ccc3c(c2)OCCO3)oc2c(N)cccc12` is reported as -1.6% (CCK-8; 1 µM).
For `O=C(Nc1ccc(Cl)cc1)Nc1ccc(Oc2nc3ccccc3n3cnnc23)cc1`, the viability was 100% (MTT; 3.125 µM, 24 h).
For `COc1ccc(-c2nn(-c3ccccc3)cc2C=Nc2c(N)nc(S)nc2O)cc1`, the CC50 was > 20 µM (48 h).
The viability of `O=C(Nc1ccccc1)Nc1ccc(Oc2nc3ccccc3n3cnnc23)cc1` is reported as 59.2% (MTT; 50 µM, 24 h).
For `COCCC(=O)Nc1ccccc1/N=c1\cc(-c2ccc3c(c2)OCO3)oc2ccccc12`, the inhibition was 8.73% (CCK-8; 1 µM).
`Cc1ccc(C=NNC(=O)C2CC(=O)N(c3ccc(F)cc3F)C2)cc1` (stereo not drawn) gave an EC50 of 22.8 µM (MTT; 72 h).
With `Nc1nc(S)nc(O)c1N=Cc1cn(-c2ccccc2)nc1-c1ccccc1` the CC50 was > 20 µM (48 h).
`COc1cccc2c1C(=O)c1c(O)c3c(c(O)c1C2=O)C[C@@](O)(C(=O)CO)C[C@@H]3O[C@H]1C[C@H](N)[C@H](O)[C@H](C)O1` has an EC50 of 0.022 µM (MTT; 72 h).
The inhibition of `CCNc1nc2ccc(-c3c/c(=N\c4ccccc4NC(=O)CCN)c4ccccc4o3)cc2o1` is reported as 54.2% (CCK-8; 1 µM).
`CCN(N=Cc1ccc(Br)cc1)C(=O)C1CC(=O)N(c2ccc(F)cc2F)C1` (stereo not drawn) has an EC50 of 32.9 µM (MTT; 72 h).
`COc1ccc2/c(=N/c3ccccc3NC(=O)[C@@H](N)C(C)(C)C)cc(-c3ccc4c(c3)OCO4)oc2c1` gave an inhibition of 7.49% (CCK-8; 1 µM).
